Results from ChEMBL document CHEMBL3797154, “Design and Synthesis of 1-((1,5-Bis(4-chlorophenyl)-2-methyl-1H-pyrrol-3-yl)methyl)-4-methylpiperazine (BM212) and N-Adamantan-2-yl-N'-((E)-3,7-dimethylocta-2,6-dienyl)ethane-1,2-diamine (SQ109) Pyrrole Hybrid Derivatives: Discovery of Potent Antitubercular Agents Effective against …” (J Med Chem, 2016).
Converted amounts (≈) assume the structure as drawn. The source made the active and inactive calls. The calls are words filed in the database; no cut-off is given here.

Assays:
[1] = test system: Mycolicibacterium aurum; assay: Inhibition of multidrug resistance efflux pump in Mycobacterium aurum ATCC 23366 assessed as inhibition of ethidium bromide efflux by measuring relative fluorescence units for ethidium bromide accumulation at 1/4 times MIC incubated for 60 mins by fluorimetric assay
Outline: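 Whole-cell efflux assay: early-log cells (OD600 ~0.8) adjusted to OD600 0.4, washed into PBS; 4-6x10^7 bacteria/mL with 0.4% glucose, 0.5 mg/L ethidium bromide substrate and compound at 1/4x MIC. Fluorescence ex 544/em 590 nm at 37 °C every minute for 60 min; accumulation scored 0-4 by relative fluorescence bands. Verapamil positive, PBS negative control.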

[2] = test system: Mycolicibacterium smegmatis; assay: Antimycobacterial activity against Mycobacterium smegmatis str. MC2 155 ATCC 700084 assessed as inhibition of mycobacterial growth incubated for 24 hrs by MABA method; assay type: functional; conditions: MC2 155 ATCC 700084, 24 h
[3] = test system: Mycolicibacterium aurum; assay: Antimycobacterial activity against Mycobacterium aurum ATCC 23366 assessed as inhibition of mycobacterial growth incubated for 4 days; assay type: functional
Outline: (§1)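 HT-SPOTi agar dilution: two-fold serial dilutions of compound were mixed into Middlebrook 7H10 agar with 0.05% glycerol and 10% OADC, giving a final range of 500–0.5 µg/mL. Each well was spotted with 2x10^3 CFU of early-to-mid-log culture. Plates were incubated at 35 or 37 °C until spots appeared in control wells. Controls were DMSO-only and isoniazid. The MIC was read, in triplicate.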

[4] = test system: Mycobacterium tuberculosis; assay: Antimycobacterial activity against Mycobacterium tuberculosis mc'2-7000x assessed as inhibition of mycobacterial growth; assay type: functional
[5] = test system: Mycobacterium tuberculosis; assay: Antimycobacterial activity against Mycobacterium tuberculosis H37Rv ATTC 27294 assessed as inhibition of mycobacterial growth incubated for 7 days; assay type: functional; conditions: H37Rv ATTC 27294, 168 h
Outline: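 MIC by HT-SPOTi on Middlebrook 7H10 agar with 0.05% (v/v) glycerol and 10% (v/v) OADC in 96-well format. Compounds dissolved at 50 mg/mL (stock), two-fold serial dilutions, final 500-0.5 µg/mL. Each well spotted with 2 µL early-to-midlog culture (2x10^3 CFU), incubated at 37 °C until distinct spots in control wells. DMSO-only and isoniazid controls; triplicate.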

[6] = Cytotoxic activity against human THP1 cells assessed as reduction in cell viability incubated for 48 hrs by […] based assay; design: species or system THP-1; conditions: THP1 cells
Outline: (§2)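 RAW264.7 or THP-1 cells were grown in RPMI-1640 with 10% FBS and seeded at 10^5 cells/mL. Compound was two-fold serially diluted from a 50 mg/mL stock, with a solvent-control row. Plates were held 48 h at 37 °C in 5% CO2. Wells were washed twice with PBS, with centrifugation between washes for THP-1, then given fresh RPMI plus 0.01% […]. After overnight incubation, fluorescence was read at 560/590 nm and GIC50 derived.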

[7] = Cytotoxic activity against mouse RAW264.7 cells assessed as reduction in cell viability incubated for 48 hrs by […] based assay; outline: as §2
[8] = Selectivity index, ratio of GIC50 for cytotoxicity against mouse RAW264.7 cells to MIC for Mycobacterium tuberculosis H37Rv ATTC 27294; assay type: toxicity, cell-based; conditions: read-out: Selectivity Index
Outline: (§3)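 SI = GIC50 / H37Rv MIC (agar spot assay). GIC50 from cells in RPMI-1640 + 10% FBS, 37 °C, 5% CO2; 10^5 cells/mL added to two-fold compound dilutions from 50 mg/mL stock, solvent control row. 48 h exposure, washes (THP-1 centrifuged), fresh medium plus 0.01% […], overnight; fluorescence ex 560/em 590 nm.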

[9] = Selectivity index, ratio of GIC50 for cytotoxicity against human THP1 cells to MIC for Mycobacterium tuberculosis H37Rv ATTC 27294; assay type: toxicity, cell-based, THP-1; conditions: read-out: Selectivity Index; outline: as §3
[10] = test system: Mycolicibacterium aurum; assay: Antimycobacterial activity against Mycobacterium aurum ATCC 23366 assessed as inhibition of mycobacterial growth at 500 ug/ml incubated for 4 days; assay type: functional, organism-based; outline: as §1

Row | Structure (SMILES) | Activity [1] [RFU] | MIC [2] [µg/mL] | MIC ([3]; ATCC 23366, 96 h) [µg/mL] | MIC [4] [µg/mL] | MIC [5] [µg/mL] | GI50 at 48 h [6] [µg/mL] | GI50 at 48 h [7] [µg/mL] | selectivity ratio [8] | selectivity ratio [9] | MIC [3] | growth inhibition (GI) [10]
1 | Cc1cc(CNC2CCCCC2)c(C)n1-c1ccc(Cl)cc1 | 2 | 8 (≈ 25.2 µM) | 7.8 (≈ 24.6 µM) | 0.5 (≈ 1.58 µM) | 0.2 (≈ 0.631 µM) | 7.4 (≈ 23.4 µM) | 10 (≈ 31.6 µM) | 50 | 37 |  | 
2 | Cc1cc(/C=N\OCc2ccccc2)c(C)n1-c1ccc(Cl)cc1 | 1 | > 64 |  | > 64 | > 125 | 500 (≈ 1480 µM) | 128 (≈ 378 µM) |  | < 4 | inactive | inactive
3 | Cc1c(CN2CCN(C)CC2)cc(-c2ccc(Cl)cc2)n1-c1ccc(Cl)cc1 | 2 | 25 (≈ 60.3 µM) | 16 (≈ 38.6 µM) | 8 (≈ 19.3 µM) | 1 (≈ 2.41 µM) | 3.23 (≈ 7.8 µM) | 19 (≈ 45.9 µM) | 19 | 3.23 |  | 
4 | Cc1cc(CN2CCN(C3C[C@@H]4CC[C@H]3C4)CC2)c(C)n1-c1ccc(Cl)cc1 (mixture of isomers) | 1 | 27 | 16 | 2 | 1.9 | 16 | 5.6 | 2.9 | 8.4 |  | 
5 | Cc1cc(CNCc2ccccc2)c(C)n1-c1ccc(F)cc1 | 1 | 16 (≈ 51.9 µM) | 7.8 (≈ 25.3 µM) | 4 (≈ 13 µM) | 1 (≈ 3.24 µM) | 28 (≈ 90.8 µM) | 5.6 (≈ 18.2 µM) | 5.6 | 28 |  | 
6 | Cc1cc(CN2CCN(C34CC5CC(CC(C5)C3)C4)CC2)c(C)n1-c1ccc(Cl)cc1 | 4 | 8 (≈ 18.3 µM) | 16 (≈ 36.5 µM) | 8 (≈ 18.3 µM) | 16 (≈ 36.5 µM) | 16 (≈ 36.5 µM) | 0.1 (≈ 0.228 µM) | 0.006 | 1 |  | 
7 | Cc1cc(CNCc2ccccc2)c(C)n1-c1ccc(Cl)cc1 | 2 | 4 (≈ 12.3 µM) | 1.9 (≈ 5.85 µM) | 0.5 (≈ 1.54 µM) | 0.5 (≈ 1.54 µM) | 7.2 (≈ 22.2 µM) | 5.5 (≈ 16.9 µM) | 11 | 14 |  | 
8 | Cc1c(CN2CCN(c3ccccc3)CC2)cc(-c2ccc(Cl)cc2)n1-c1ccc(Cl)cc1 | 2 | > 64 |  | 1 (≈ 2.1 µM) | 1.9 (≈ 3.99 µM) | 294 (≈ 617 µM) | 175 (≈ 367 µM) | 92 | 155 | inactive | 
9 | Cc1cc(CN2CCN(C3C4CC5CC(C4)CC3C5)CC2)c(C)n1-c1ccccc1F (stereo not given) | 1 | 13 (≈ 30.8 µM) | 250 (≈ 593 µM) | 1 (≈ 2.37 µM) | 3.9 (≈ 9.25 µM) | 26 (≈ 61.7 µM) | 11 (≈ 26.1 µM) | 2.8 | 6.7 |  | 
10 | Cc1cc(CN2CCN(C3C4CC5CC(C4)CC3C5)CC2)c(C)n1-c1ccc(Cl)cc1 (stereo not given) | 1 | 8 (≈ 18.3 µM) | 7.8 (≈ 17.8 µM) | 3.3 (≈ 7.53 µM) | 7.8 (≈ 17.8 µM) | 32 (≈ 73 µM) | 5.7 (≈ 13 µM) | 0.7 | 4.1 |  | 
11 | Cc1cc(CNCCc2ccccc2)c(C)n1-c1ccc(Cl)cc1 | 2 | 32 (≈ 94.4 µM) | 16 (≈ 47.2 µM) | 4 (≈ 11.8 µM) | 1 (≈ 2.95 µM) | 7.3 (≈ 21.5 µM) | 9.9 (≈ 29.2 µM) | 10 | 7.3 |  | 
12 | Cc1c(CNCc2ccccc2)cc(-c2ccc(Cl)cc2)n1-c1ccc(Cl)cc1 | 1 | 8 (≈ 19 µM) | 1 (≈ 2.37 µM) | 16 (≈ 38 µM) |  | 99 (≈ 235 µM) |  |  | 6.1 |  | 
